Values after ≈ are worked out from the molar mass of the structure shown.
Key:
Bacillus cereus = assay: Antibacterial activity against Bacillus cereus ATCC 11778 by double-dilution technique; type: functional
Procedure, shortened: (§1)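 MIC measured against each bacterial strain using a double-dilution series of each compound. Every determination was run in duplicate or triplicate.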

Listeria monocytogenes = assay: Antibacterial activity against Listeria monocytogenes ATCC 19115 by double-dilution technique; type: functional
Procedure, shortened: (§2)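 Double-dilution series of each compound against each strain, reported as MIC. Runs done in duplicate or triplicate.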

Bacillus subtilis [1] = assay: Antibacterial activity against Bacillus subtilis 168 harboring AAC(6')/APH(2'')-pRB374 by double-dilution technique; type: functional
Bacillus subtilis [2] = assay: Antibacterial activity against Bacillus subtilis 168 by double-dilution technique; type: functional; procedure, shortened: as §2
Streptococcus pyogenes = assay: Antibacterial activity against Streptococcus pyogenes Serotype M12 MGAS9429 by double-dilution technique; type: functional; procedure, shortened: as §1
Escherichia coli [3] = assay: Inhibition of protein synthesis in Escherichia coli S30 extracts after 90 mins by coupled transcription/translation assay; type: functional; conditions: 1.5 h
Procedure, shortened: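 E. coli extract coupled transcription/translation with luciferase reporter. Reactions with varying compound concentrations ran 90 min at 37 °C, were chilled on ice, then diluted in Tris-phosphate pH 7.8 buffer containing DTT, glycerol, Triton X-100 and BSA. Luminescence was read immediately after adding luciferase reagent. IC50 came from concentration-response fits of at least two independent experiments.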

[4] = tested on: Staphylococcus epidermidis; assay: Antibacterial activity against biofilm negative Staphylococcus epidermidis ATCC 12228 by double-dilution technique; type: functional; procedure, shortened: as §1
Bacillus anthracis = assay: Antibacterial activity against Bacillus anthracis 34F2 Sterne by double-dilution technique; type: functional; procedure, shortened: as §2
Haemophilus influenzae = assay: Antibacterial activity against Haemophilus influenzae ATCC 51907 by double-dilution technique; type: functional; procedure, shortened: as §1
Escherichia coli [5] = assay: Antibacterial activity against Escherichia coli MC1061 by double-dilution technique; type: functional; procedure, shortened: as §2
Staphylococcus aureus [6] = assay: Antibacterial activity against Staphylococcus aureus ATCC 29213 by double-dilution technique; type: functional; procedure, shortened: as §2
Staphylococcus aureus [7] = assay: Antibacterial activity against Staphylococcus aureus expressing NorA by double-dilution technique; type: functional; procedure, shortened: as §2
[8] = tested on: Mycolicibacterium smegmatis; assay: Antibacterial activity against Mycobacterium smegmatis str. MC2 155 by double-dilution technique; type: functional
[9] = Drug metabolism assessed as enhanced intracellular survival protein (unknown origin)-mediated conversion at 100 uM by micro plate reader analysis relative to tobramycin; type: ADME
Procedure, shortened: (§3)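 Ellman assay: CoASH release coupled to DTNB (2 mM), read at 412 nm every 30 s for 1 h at 25 °C. Compound at 100 μM. Conditions by enzyme: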

[10] = Drug metabolism assessed as aminoglycoside 2'-N-acetyltransferase Ic (unknown origin)-mediated conversion at 100 uM by micro plate reader analysis relative to tobramycin; type: ADME; procedure, shortened: as §3
[11] = Drug metabolism assessed as aminoglycoside 3-N-acetyltransferase AAC(3)-IV (unknown origin)-mediated conversion at 100 uM by micro plate reader analysis relative to tobramycin; type: ADME; procedure, shortened: as §3

SMILES | MIC (Bacillus cereus) | MIC (Listeria monocytogenes) | MIC (Bacillus subtilis [1]) | MIC (Bacillus subtilis [2]) | MIC (Streptococcus pyogenes) | IC50 (Escherichia coli [3]) | MIC [4] | MIC (Bacillus anthracis) | MIC (Haemophilus influenzae) | MIC (Escherichia coli [5]) | MIC (Staphylococcus aureus [6]) | MIC (Staphylococcus aureus [7]) | MIC [8] | fold change (FC) [9] | fold change (FC) [10] | fold change (FC) [11]
CCC[C@@H]1C[C@@H](C(=O)N[C@H]([C@H]2O[C@H](SC)[C@H](O)[C@@H](O)[C@H]2O)[C@@H](C)SCCOCCSSCCOCCS[C@H](C)[C@H](NC(=O)[C@@H]2C[C@@H](CCC)CN2C)[C@H]2O[C@H](SC)[C@H](O)[C@@H](O)[C@H]2O)N(C)C1 | 2.3 µg/mL (≈ 2.19 µM) | 4.7 µg/mL (≈ 4.47 µM) | > 150 µg/mL | 2.3 µg/mL (≈ 2.19 µM) | > 128 µg/mL | 6.1 µM | 1 µg/mL (≈ 0.951 µM) | 2.3 µg/mL (≈ 2.19 µM) | 37.5 µg/mL (≈ 35.7 µM) | 9.4 µg/mL (≈ 8.94 µM) | 0.6 µg/mL (≈ 0.571 µM) | 0.6 µg/mL (≈ 0.571 µM) | 18.8 µg/mL (≈ 17.9 µM) |  |  | 
O=C(CSCCOCCS)N[C@H](CO)[C@H](O)c1ccc([N+](=O)[O-])cc1 | 150 µg/mL (≈ 384 µM) | > 150 µg/mL | > 150 µg/mL | > 150 µg/mL | 128 µg/mL (≈ 328 µM) | 48.7 µM | > 128 µg/mL | 150 µg/mL (≈ 384 µM) | > 150 µg/mL | 37.5 µg/mL (≈ 96 µM) | > 150 µg/mL | > 150 µg/mL | > 150 µg/mL |  |  | 
CCC[C@@H]1C[C@@H](C(=O)N[C@H]([C@H]2O[C@H](SC)[C@H](O)[C@@H](O)[C@H]2O)[C@@H](C)SCCOCCS)N(C)C1 | 9.4 µg/mL (≈ 17.8 µM) | 37.5 µg/mL (≈ 71.2 µM) | > 150 µg/mL | 9.4 µg/mL (≈ 17.8 µM) | 2 µg/mL (≈ 3.8 µM) | > 100 µM | 4 µg/mL (≈ 7.59 µM) | 2.3 µg/mL (≈ 4.37 µM) | 75 µg/mL (≈ 142 µM) | 37.5 µg/mL (≈ 71.2 µM) | 4.7 µg/mL (≈ 8.92 µM) | 1.2 µg/mL (≈ 2.28 µM) | 75 µg/mL (≈ 142 µM) |  |  | 
NC[C@H]1O[C@H](O[C@H]2[C@H](O)[C@@H](O[C@@H]3O[C@H](CSCCOCCS)[C@@H](O)[C@H](N)[C@H]3O)[C@H](N)C[C@@H]2N)[C@H](N)C[C@@H]1O | 150 µg/mL (≈ 255 µM) | 18.8 µg/mL (≈ 32 µM) | 75 µg/mL (≈ 128 µM) | 2.3 µg/mL (≈ 3.91 µM) | 128 µg/mL (≈ 218 µM) | 0.43 µM | 16 µg/mL (≈ 27.2 µM) | 37.5 µg/mL (≈ 63.8 µM) | 37.5 µg/mL (≈ 63.8 µM) | 18.8 µg/mL (≈ 32 µM) | 75 µg/mL (≈ 128 µM) | 18.8 µg/mL (≈ 32 µM) | 2.3 µg/mL (≈ 3.91 µM) |  |  | 
CCC[C@@H]1C[C@@H](C(=O)NC([C@H]2O[C@H](SC)[C@H](O)[C@@H](O)[C@H]2O)[C@@H](C)SCCOCCSSCCOCCSC[C@H]2O[C@@H](O[C@@H]3[C@@H](O)[C@H](O[C@H]4O[C@H](CN)[C@@H](O)C[C@H]4N)[C@@H](N)C[C@H]3N)C(O)[C@@H](N)[C@@H]2O)N(C)C1 (single isomer, unassigned) | 9.4 µg/mL (≈ 8.45 µM) | 18.8 µg/mL (≈ 16.9 µM) | 150 µg/mL (≈ 135 µM) | 1.2 µg/mL (≈ 1.08 µM) | 64 µg/mL (≈ 57.5 µM) | 0.98 µM | 2 µg/mL (≈ 1.8 µM) | 2.3 µg/mL (≈ 2.07 µM) | 75 µg/mL (≈ 67.4 µM) | 4.7 µg/mL (≈ 4.22 µM) | 2.3 µg/mL (≈ 2.07 µM) | 4.7 µg/mL (≈ 4.22 µM) | 4.7 µg/mL (≈ 4.22 µM) | 2.6 | 1.6 | 1.4
O=C(N[C@H](CO)[C@H](O)c1ccc([N+](=O)[O-])cc1)C(Cl)Cl [CHLORAMPHENICOL] | 4.7 µg/mL (≈ 14.5 µM) | 9.4 µg/mL (≈ 29.1 µM) | 1.2 µg/mL (≈ 3.71 µM) | 2.3 µg/mL (≈ 7.12 µM) | 4 µg/mL (≈ 12.4 µM) | 6.4 µM | 8 µg/mL (≈ 24.8 µM) | 4.7 µg/mL (≈ 14.5 µM) | 0.6 µg/mL (≈ 1.86 µM) | < 0.3 µg/mL | 9.4 µg/mL (≈ 29.1 µM) | 4.7 µg/mL (≈ 14.5 µM) | 18.8 µg/mL (≈ 58.2 µM) |  |  | 
CCC[C@@H]1C[C@@H](C(=O)N[C@@H]([C@H]2O[C@H](SC)[C@H](O)[C@@H](O)[C@H]2O)[C@H](C)Cl)N(C)C1 [CLINDAMYCIN] |  | 4.7 µg/mL (≈ 11.1 µM) | > 150 µg/mL |  | 1 µg/mL (≈ 2.35 µM) | 18.1 µM | 1 µg/mL (≈ 2.35 µM) | < 0.3 µg/mL | 4.7 µg/mL (≈ 11.1 µM) | 2.3 µg/mL (≈ 5.41 µM) |  |  | 9.4 µg/mL (≈ 22.1 µM) |  |  | 
NC[C@H]1O[C@H](O[C@H]2[C@H](O)[C@@H](O[C@H]3O[C@H](CO)[C@@H](O)[C@H](N)[C@H]3O)[C@H](N)C[C@@H]2N)[C@H](N)C[C@@H]1O [TOBRAMYCIN] | 75 µg/mL (≈ 160 µM) | 18.8 µg/mL (≈ 40.2 µM) | 9.4 µg/mL (≈ 20.1 µM) | 2.3 µg/mL (≈ 4.92 µM) | 64 µg/mL (≈ 137 µM) | 0.015 µM | 0.3 µg/mL (≈ 0.642 µM) | 9.4 µg/mL (≈ 20.1 µM) | 18.8 µg/mL (≈ 40.2 µM) | 9.4 µg/mL (≈ 20.1 µM) | 37.5 µg/mL (≈ 80.2 µM) | 9.4 µg/mL (≈ 20.1 µM) | 0.6 µg/mL (≈ 1.28 µM) |  |  | 
